# Laboratory results: article PMC4734651 (MedChemComm, 2014)
# Target: TrkA (Homo sapiens, UniProt P04629)
# Assay: TrkA biochemical screening assay
# Conditions: 39 compared with 26
# Procedure, shortened: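 5FAM-tagged TrkA peptide (1.5 μM final) and ATP (190 μM final) then added. Run to 10–20% conversion in no-inhibitor wells; no-enzyme blanks. Product/substrate peaks separated on chip; percent inhibition calculated.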
# Chain of TrkA (P04629 33-796): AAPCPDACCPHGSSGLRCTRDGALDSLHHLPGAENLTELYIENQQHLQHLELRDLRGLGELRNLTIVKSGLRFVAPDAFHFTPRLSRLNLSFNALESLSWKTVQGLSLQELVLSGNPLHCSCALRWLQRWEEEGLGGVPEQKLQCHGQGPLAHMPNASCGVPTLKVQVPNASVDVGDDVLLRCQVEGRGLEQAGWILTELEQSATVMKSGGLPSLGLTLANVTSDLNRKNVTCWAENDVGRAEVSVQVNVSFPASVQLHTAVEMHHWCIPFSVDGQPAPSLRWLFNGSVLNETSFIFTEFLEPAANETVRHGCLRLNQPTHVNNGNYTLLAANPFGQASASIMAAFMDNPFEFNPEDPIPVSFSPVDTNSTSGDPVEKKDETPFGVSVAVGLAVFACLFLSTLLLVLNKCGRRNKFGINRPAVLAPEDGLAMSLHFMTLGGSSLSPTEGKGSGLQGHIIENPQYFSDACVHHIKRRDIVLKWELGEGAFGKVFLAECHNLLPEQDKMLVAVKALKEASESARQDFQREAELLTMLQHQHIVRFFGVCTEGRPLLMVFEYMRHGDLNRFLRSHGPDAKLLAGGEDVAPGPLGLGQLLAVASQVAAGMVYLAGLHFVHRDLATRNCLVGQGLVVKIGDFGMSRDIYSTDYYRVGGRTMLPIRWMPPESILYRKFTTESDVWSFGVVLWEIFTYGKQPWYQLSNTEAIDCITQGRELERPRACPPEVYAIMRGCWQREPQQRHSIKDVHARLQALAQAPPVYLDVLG
row,Structure (SMILES),increase in TrkA inhibition in comparison to 26
1,Cn1cc(-c2cncc(-c3ccc(NC(=O)Nc4cc(C(C)(C)C)on4)cc3)n2)cn1 [Compound 39],~ 5 fold

# Same assay, conditions: chlorine at A-region derivatized, compared with 1a
row,Structure (SMILES),TrkA affinity increase relative to compound 1a [times]
1,CC(C)(C)c1cc(NC(=O)Nc2cccc(Oc3cncc(-c4ccsc4)n3)c2)no1 [Compound 15],> 1000
2,COc1ccc(-c2cncc(Oc3cccc(NC(=O)Nc4cc(C(C)(C)C)on4)c3)n2)cc1 [Compound 9],> 1000
3,Cn1cc(-c2cncc(Oc3cccc(NC(=O)Nc4cc(C(C)(C)C)on4)c3)n2)cn1 [Compound 26],> 1000
4,CC(C)(C)c1cc(NC(=O)Nc2cccc(Oc3cncc(-c4ccc(F)cc4)n3)c2)no1 [Compound 36],> 1000
5,CC(C)(C)c1cc(NC(=O)Nc2cccc(Oc3cncc(-c4ccc(S(C)(=O)=O)cc4)n3)c2)no1 [Compound 20],> 1000

# Same assay, conditions: qualitative statement
row,Structure (SMILES),TrkA activity (in words)
1,CC(C)(C)c1cc(NC(=O)Nc2cccc(Oc3cncc(-c4ccsc4)n3)c2)on1 [Compound 14],relatively inactive
2,Cn1cc(-c2cncc(-c3ccc(NC(=O)Nc4cc(C(C)(C)C)nn4C)cc3)n2)cn1 [Compound 40],far more potent than their ether linked counterparts
3,CC(C)(C)c1cc(NC(=O)Nc2cccc(Oc3cncc(Cl)n3)c2)no1 [Compound 1a],not strongly active
4,CC(C)(C)c1ccc(NC(=O)Nc2cccc(Oc3cncc(-c4ccsc4)n3)c2)cc1 [Compound 13],relatively inactive
5,Cn1cc(-c2cncc(-c3ccc(NC(=O)Nc4cc(C(C)(C)C)on4)cc3)n2)cn1 [Compound 39],far more potent than their ether linked counterparts
6,Cn1nc(C(C)(C)C)cc1NC(=O)Nc1cccc(Oc2cncc(-c3ccsc3)n2)c1 [Compound 16],relatively inactive

# Same assay, conditions: read-out: %TrkA inhibition, 20 μM
row,Structure (SMILES),inhibition at 20 µM [%]
1,CC(C)(C)c1cc(NC(=O)Nc2ccc(-c3cncc(Cl)n3)cc2)no1 [Compound 38],41.4 ± 3.3
2,Cn1cc(-c2cncc(-c3ccc(NC(=O)Nc4cc(C(C)(C)C)on4)cc3)n2)cn1 [Compound 39],96.1 ± 2.3
